Bioassay records: PubChem, several laboratories
Rows were chosen to be rich in hits. Some 1.7% of all compounds tested hit in one or more screens of this group.
CCR6 antagonist: CCR6 (human) receptor antagonism; P51684; AID 493098; CHO-K1 CCR6 PathHunter beta-arrestin, luminescence, CCL20-stimulated; 340,000 tested, 0.49% active; inhibition, % at 20 µM;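 active = compounds whose inhibition of the agonist-driven luminescence signal at 20 µM reaches about 50%, limit read from the data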;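 also: cells stimulated with CCL20 at 14 nM final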
Target sequence (P51684 whole entry, looked up): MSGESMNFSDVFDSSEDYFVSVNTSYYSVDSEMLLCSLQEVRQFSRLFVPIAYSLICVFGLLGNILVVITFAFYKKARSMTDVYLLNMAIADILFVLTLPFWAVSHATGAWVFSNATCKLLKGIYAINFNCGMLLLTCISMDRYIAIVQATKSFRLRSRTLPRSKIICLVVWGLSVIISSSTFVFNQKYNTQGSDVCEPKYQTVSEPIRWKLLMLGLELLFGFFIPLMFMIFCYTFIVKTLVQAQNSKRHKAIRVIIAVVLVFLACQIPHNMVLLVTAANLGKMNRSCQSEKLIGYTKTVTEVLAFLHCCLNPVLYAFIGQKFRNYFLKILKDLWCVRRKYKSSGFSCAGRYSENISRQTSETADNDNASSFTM
B2AR ag: human beta-2 adrenergic receptor agonism by FAP | Am2.2-beta2AR cells, FAP receptor internalization, flow cytometry | response, % (no concentration beside the values) | 340,000 tested, 0.43% active | AID 504454;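 active = response above a set limit, near 3 SD of response in nonfluorescent compounds, cut at about 42% in these data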
CXCR6 inh: blocks human CXCR6 beta-arrestin recruitment; inhibition, % at 20 µM; 360,000 tested, 0.36% active; O00574; CHO-K1 PathHunter CXCR6 beta-arrestin, luminescence; in the data active = inhibition above about 34%, passing the limit was not always enough;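 also: antagonist mode with CXCL16 agonist at 10 nM final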
Target sequence (O00574 whole entry, looked up): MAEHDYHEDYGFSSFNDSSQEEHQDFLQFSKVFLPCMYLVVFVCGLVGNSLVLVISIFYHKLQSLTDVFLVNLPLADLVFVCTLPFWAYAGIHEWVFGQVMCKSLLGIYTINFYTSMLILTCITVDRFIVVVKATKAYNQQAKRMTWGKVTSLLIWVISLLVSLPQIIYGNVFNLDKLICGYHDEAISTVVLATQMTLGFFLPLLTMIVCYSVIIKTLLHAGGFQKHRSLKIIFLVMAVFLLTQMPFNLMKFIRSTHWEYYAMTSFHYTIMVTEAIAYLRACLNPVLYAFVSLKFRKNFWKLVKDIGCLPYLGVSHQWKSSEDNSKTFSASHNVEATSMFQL
APJ ag: agonists of human APJ apelin receptor. P35414. CHO-K1 APJ PathHunter beta-arrestin, luminescence; 0% DMSO wells, 100% apelin. activation, % at 20 µM. 330,000 tested, 0.11% active. AID 2520;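 active = activation more than six SD over the plate average, tested at 20 µM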
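Assay system – PathHunter CHO-K1 APJ (AGTRL-1) beta-arrestin reporter cells · Compound – one dose, 20 µM compound, 1% DMSO · Timing – compound 90 min 25 °C, reagent 1 h · Measured by – luminescence from split beta-galactosidase complementation, Galacton Star/Emerald II substrate · Measure – beta-arrestin recruitment to APJ as agonist activity, luminescent signal · Benchmarks – DMSO vs Apelin-13 10 nM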
APJ antag: antagonists of human APJ apelin receptor; P35414; CHO-K1 APJ beta-arrestin complementation, luminescence; inhibition, % at 20 µM; 330,000 tested, 0.32% active; AID 2521;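 active = inhibition above about 40% at 20 µM, limit read from the data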;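 also: cells challenged with 10 nM apelin-13 agonist together with compound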
PfG6PD inh: PfG6PD (Plasmodium falciparum) enzyme inhibition. PfGluPho enzyme, NADPH resazurin-diaphorase fluorescence. inhibition, % at 20 µM. 350,000 tested, 0.78% active. AID 504690;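 active = inhibition reaching at least a set limit at 20 µM in the primary screen, cut at about 59% in these data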
PfG6PD confirm: PfG6PD inhibition, single-dose confirmed. shares compounds with PfG6PD inh. recombinant PfGluPho, NADPH-diaphorase-resazurin fluorescence. inhibition, % at 20 µM. 2,400 tested, 34% active. AID 504753;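 active = inhibition of at least 50% at 20 µM in any single replicate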
Diaph ctr 10uM: counter-screen for P. falciparum G6PD inhibitors: diaphorase inhibitors, oxidizers | 820 tested, 39% active | shares compounds with PfG6PD inh | diaphorase-coupled resazurin reduction, fluorescence, NADPH 10 uM | inhibition, % at 20 µM;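 active = average inhibition reaching 50% or more with the compound at 20 µM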;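 also: resorufin red fluorescence formed as diaphorase reduces resazurin using NADPH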
Diaphorase 30uM: diaphorase inhibition or oxidation at 30 uM NADPH; shares compounds with PfG6PD inh; Diaphorase/resazurin coupled assay, resorufin fluorescence; inhibition, % at 20 µM; 820 tested, 29% active; AID 504863;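 active = inhibition averaging 50% or more, tested at 20 µM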
Numbers stand for hits; - = inactive; . = no result shown.

SMILES	CCR6 antagonist	B2AR ag	CXCR6 inh	APJ ag	APJ antag	PfG6PD inh	PfG6PD confirm	others
Cc1onc(-c2ccccc2)c1C(=O)Nc1nnc(COc2ccc(Cl)cc2)s1	-	-	-	-	-	78	-
C(=N\NC1=Nc2cccc3cccc1c23)/c1cccnc1	-	-	-	-	-	82	-
Cc1ccc(NC(=O)CSCC(=O)NC2=NCCS2)cc1	-	-	-	-	-	-	.
O=C(CSc1ccc(Cl)cc1)N/N=C/c1cccnc1	-	-	-	-	-	63	-
CN(C)S(=O)(=O)c1cccc(C(=O)Nc2cc(S(=O)(=O)N3CCOCC3)ccc2N2CCCC2)c1	-	-	-	.	.	66	-
Clc1ccccc1-c1nnc2sc(-c3ccc4c(c3)OCO4)nn12	-	-	-	-	-	63	-
Cc1no[n+]([O-])c1COc1cccc(/C=N/Nc2nncn2N)c1	-	-	-	-	-	100	55	Diaph ctr 10uM=-;Diaphorase 30uM=-
COc1cccc(CNC(=O)CS(=O)(=O)Cc2nc(-c3ccc(C)cc3)oc2C)c1OC	-	-	-	-	-	-	.
CCN1CCCC1CNC(=O)c1ccc2c(c1)NC(=O)/C(=C\c1ccccc1Cl)S2 (stereo unspecified)	.	.	-	.	.	118	105	Diaph ctr 10uM=-;Diaphorase 30uM=-
O=C(Nc1ccc2c(c1)OCO2)C(c1ccccc1)N1CCCCC1 (stereo unspecified)	-	-	-	-	-	-	.
CC(C)c1cc(Cn2c3ccccc3c(=O)n2C(C)CBr)on1 (stereo unspecified)	.	.	-	.	.	.	.
N#CC1=C2SCN(c3ccc(F)cc3)CN2C(=O)CC1c1cccc(F)c1 (stereo unspecified)	-	-	-	-	-	68.8	-
CCOc1ccc(S(=O)(=O)N2CCOCC2)cc1NC(=O)CSCC(=O)Nc1ccc(OC)cc1	-	-	-	.	.	-	.
COC(=O)c1sc(=S)n(-c2cc(F)ccc2F)c1N	-	-	-	-	-	60	-
NC(=O)C1CN(S(=O)(=O)c2ccc(Cl)cc2F)c2ccccc2O1 (stereo unspecified)	-	-	-	-	-	-	.
NC(=S)NN=Cc1cc(-c2cccc(N)c2)ccn1	.	.	-	.	.	69	-
NC(=S)NN=Cc1nccc2c(C(F)(F)F)cccc12	.	.	-	.	.	-	.
CCCCCCCCC(=O)N/N=C/c1cccc(Br)c1	-	-	-	-	-	81	-
COc1ccc(C(=O)NC(C(=O)NCc2ccccn2)C(C)C)cc1 (stereo unspecified)	-	-	-	-	-	-	.
CN1C(=S)SC(/[N+]([O-])=C/c2ccc(Cl)cc2)C1(C)C (stereo unspecified)	-	-	-	-	-	-	.
CC(=O)N(C1=C(Cl)C(=O)c2ccccc2C1=O)C1CCCCC1	115	64	40	-	-	116	113	Diaph ctr 10uM=98;Diaphorase 30uM=95
C=CCOc1ccc(C2C(C(=O)c3ccco3)=C(O)C(=O)N2CCCN(CC)CC)cc1 (stereo unspecified)	-	-	-	-	-	-	.
N=C(N)c1ccc(N=Nc2c(O)ccc3c2[nH]c2ccccc23)cc1	-	-	-	.	.	78.2	-
Cc1[nH]c2ccccc2c1C1=CC(=O)C=CC1=O	.	-	70.1	.	.	129.2	114.4	Diaph ctr 10uM=92.7;Diaphorase 30uM=53.0
CCN(CC)CCN(Cc1cc2cc3c(cc2[nH]c1=O)OCO3)C(=S)NCCOC	-	-	-	-	-	-	.
SMILES	CCR6 antagonist	B2AR ag	CXCR6 inh	APJ ag	APJ antag	PfG6PD inh	PfG6PD confirm	others
CNC(=S)NNC(=O)CCn1nc(C)c(Br)c1C	-	-	-	-	-	-	.
COc1ccc(NC2CCCN(Cc3cccc4cnccc34)C2)cc1OC (stereo unspecified)	-	-	-	-	-	65	58	Diaph ctr 10uM=-;Diaphorase 30uM=-
COc1cc(C(=O)COC(=O)c2ccc3c(c2)OCCO3)cc(OC)c1OC	.	.	-	.	.	-	.
C[C@@H]1ON(C)[C@H]2C[C@H]3c4[nH]c5ccc(-c6ccc7c(c6)OCO7)cc5c4CCN3C(=O)[C@@H]12	.	.	-	.	.	76	-
O=[N+]([O-])c1ccc2nc(-c3ccc(Cl)cc3)n(OCc3ccccc3)c2c1	-	-	-	-	-	122	-
O=C(NCCc1ccccc1Cl)c1ccc2nc3ccccc3c(=O)n2c1	-	-	-	-	-	-	.
CC(C)n1c(=S)[nH]c2c1c(=O)[nH]c(=O)n2C	-	-	-	-	-	67	-
C/C(Cn1nnc([N+](=O)[O-])n1)=N\NC(=O)c1ccc(O)cc1O	-	-	-	-	-	-	67	Diaph ctr 10uM=-;Diaphorase 30uM=-
CC(=O)c1cccc(NC(=O)C(C)Sc2nnc3ccccn23)c1 (stereo unspecified)	.	.	-	.	.	-	.
CC(NC(=O)c1ccccc1NC(=O)CN1CCc2ccccc2C1)c1ccccc1 (stereo unspecified)	-	-	-	-	-	-	.
O=C(Nc1cc(S(=O)(=O)N2CCOCC2)ccc1N1CCCCC1)c1cc(-c2ccccn2)nc2ccccc12	-	-	-	-	-	71	-
Cc1ccc(-c2cc(-c3ccccc3)c3c(N)c(S(C)(=O)=O)sc3n2)cc1	-	-	-	-	-	-	.
CCS(=O)(=O)N1CCCC(C(=O)Oc2ccc(Br)cc2)C1 (stereo unspecified)	-	-	-	-	-	-	.
Cc1ccc(Cl)cc1NS(=O)(=O)N1CCOCC1	-	-	-	-	-	-	.
Cc1cc(C)nc(Nc2nc(C(N)CCc3ccccc3)cs2)n1 (stereo unspecified)	.	.	-	.	.	.	.
CCOc1ccc(C(=O)CCC(=O)N2CCN(c3ccc(O)cc3)CC2)cc1	-	-	-	-	-	67	-
CCc1ccc(C(=O)/C=C/c2cnn(C)c2C)s1	-	-	-	-	-	59	-
CCc1nc2ccc(C(=O)N3CCN(C(=O)c4ccco4)CC3)cn2c1N(CC)Cc1cccc(Br)c1	.	.	-	.	.	.	.
O=C(CN1C(=O)C2C3C=CC(C3)C2C1=O)OCC(=O)c1ccc([N+](=O)[O-])cc1 (stereo unspecified)	-	-	-	-	-	59	60	Diaph ctr 10uM=-;Diaphorase 30uM=-
C/C=C1\NC(=O)[C@H](CC(N)=O)N(C)C(=O)C([C@@H](C)O)NC(=O)C(CCCc2ccc(OC)cc2)NC(=O)[C@H](C(C)C)NC(=O)/C(=C\C)NC(=O)[C@H](O)[C@@H](C[C@@H](O)CCCCCCC)NC(=O)[C@H](C)NC(=O)CN(C)C(=O)[C@H](CCC(N)=O)NC1=O (stereo partly specified)	-	-	-	.	.	-	.
O=C(CSc1nc2ncc(Cl)cc2[nH]1)NCC(=O)Nc1ccc(F)c(F)c1F	-	-	-	-	-	79	-
CC(C)(C)c1ccc(C(=O)Nc2ccc(F)cc2)s1	-	-	-	-	-	86	-
CCCC(C(=O)NCCC(C)C)N(Cc1ccccc1)C(=O)c1snc(C(N)=O)c1N (stereo unspecified)	-	-	-	-	-	-	.
CCC(C)c1ccccc1NC(=O)c1cc(C)no1 (stereo unspecified)	-	-	-	-	-	-	.
Cc1c2ccncc2cc2c1[nH]c1ccccc12	-	-	-	.	.	71.9	-
O=S(=O)(c1ccc2oc(=S)[nH]c2c1)N1CCOCC1	-	-	-	-	-	66	-
